Experimental findings from PubChem BioAssay are described below.

Activity calls are given as the source filed them.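 Rule for the calls, unless noted: active = inhibition above 20% together with a positive visual image hit; inconclusive = visual image hit but inhibition not above 20%; inactive = no visual image hit.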

Experiment [1] is described as follows: inhibitors of TNFa-induced NFkB p65 translocation, primary screen, imaging, HUVEC, MLSMR starter and 10KST1 sets (AID 438).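 For inhibition: signal is the nuclear over cytoplasmic p65 intensity ratio per well.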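 Note: compound added about 3h40 before a 20 min TNFalpha stimulation.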 The conditions noted are these: HUVEC TNFa-induced p65 nuclear translocation; cell count: measured here: nuclei count (cytotoxicity indicator), at 2.08 µM; inhibition: at 2 µM, stronger effect = higher value, 0% TNFa-plus-vehicle, 100% no-TNFa wells.

Experiment [2] can be described thus: inhibitors of E-selectin induction by TNFa, primary screen, imaging, HUVEC, immunofluorescence, MLSMR starter and 10KST1 sets (AID 487;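 active = visually confirmed hit in the image check and inhibition above 20%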;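 for inhibition: signal is fraction of cell area covered by stained E-selectin grains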;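 for nuclei count: 100% = median nuclei count of all wells on the same plate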). The conditions noted are these: HUVEC TNFalpha-induced E-selectin immunofluorescence imaging, at 2 µM; inhibition: stronger effect = higher value; nuclei count: measured here: cell number, toxicity.
Experiment [3] can be described thus: DUSP6 inhibitors restoring Erk phosphorylation by chemical complementation, primary imaging in DUSP6-transfected HeLa (AID 609;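 active = compounds giving at least 50% inhibition in the cell-based MKP-3 phosphatase rescue imaging test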;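 for inhibition: phospho-Erk level distribution per well compared with pooled transfected vehicle control wells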). The note with it: HeLa MKP-3 transfected, phospho-Erk imaging KS statistic, at 10 µM, cells stimulated with TPA for 15 min.
For experiment [4], the target named is Dual specificity protein phosphatase 6 (Homo sapiens) (UniProt Q16828). The experiment is described as above. The note with it: HeLa MKP-3 transfected, phospho-Erk imaging KS statistic; at 10 µM; stronger effect = higher value; cells stimulated with TPA for 15 min.
Experiment [5] addresses Voltage-gated potassium channel subunit beta-2 (Rattus norvegicus) (UniProt P62483). The experiment in a line: KvBeta enzyme negative modulators, primary screen, biochemical, NADPH fluorescence (AID 622;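 active = fluorescence slope higher than the sample average by over 3 SD, cut at about -0.22 in these data, passing the limit was not always enough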;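 note: slope of raw intensity against log time taken from 70 to 1610 s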). The conditions noted are these: recombinant KvBeta, 4-cyanobenzaldehyde reduction, at 10 µM, stronger effect = higher value.
Experiment [6] has the same target. The experiment in a line: KvBeta positive modulators, primary screen, biochemical, NADPH fluorescence (AID 623;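 active = NADPH fluorescence slope more negative than the mean of all samples by about 3 SD, 99.7% confidence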;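 note: fluorescence intensity change per second fitted from 20 to 320 s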). The note with it: Recombinant KvBeta, NADPH fluorescence decrease slope, 10 min; at 10 µM; stronger effect = lower value.
Experiment [7] addresses Alpha-2C adrenergic receptor (Homo sapiens) (UniProt P18825). The experiment in a line: modulators of alpha2C/GIRK thallium flux, primary screen, cell-based, HEK293 alpha2C/GIRK1/2 (AID 624;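 active = fluorescence slope after compound addition differing from the mean of all screened samples at 99.7% confidence, in either direction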;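 note: slope of fluorescence ratio to pre-addition baseline per second over 15 to 24 s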). The note with it: thallium flux BTC fluorescence, at 10 µM, actives lie on both sides.
A short description of experiment [8]: inhibitors of larval lipid processing in zebrafish, primary screen, whole organism, PED6 fluorescence, gall bladder and intestine (AID 686;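 active = a full or partial loss of lipid-probe fluorescence in the fish gall bladder, intestine or both, judged by eye; inactive = no fluorescence loss, or compound toxic to the fish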;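 note: larvae 5 to 7 days old with five fish per well; signal comes from phospholipase A2 cleavage of quenched PED6 carried via bile; overnight exposure to compound and PED6 before scoring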). The note with it: Zebrafish larvae PED6 lipid processing, fluorescence scoring; screened at 20 µM (by protocol). In short, it runs like this:
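System: live zebrafish larvae aged 5-7 days, whole organism; measure: graded gall bladder and intestinal fluorescence inhibition per well; incubation: overnight exposure; reagent: ingested quenched lipid PED6 at 100 nM; signal: By-eye fluorescence microscopy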

Experiment [9] in a line: inhibitors of Chlamydomonas gravitaxis, primary screen, whole organism, Chlamydomonas reinhardtii, WT vs cilia-less mutant, absorbance, 96-well (AID 463189;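 active = inhibition at or above 50% relative to wild type and mutant plate controls; inactive = inhibition below 50%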;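 note: 0% = wild type cc124 cells in DMSO and 100% = ciliumless bld1 mutant cells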). The conditions noted are these: OD600 absorbance, 2 days, at 10 µM, stronger effect = higher value.
[10] abbreviates: measured here: cell density z-score.
The mark [11] stands for this setting: measured here: nuclear c-Myc green intensity z-score.
Setting [12] is: measured here: nuclear pErk red intensity z-score, stronger effect = higher value.

Chain of Dual specificity protein phosphatase 6 (Homo sapiens) (Q16828 whole entry, looked up): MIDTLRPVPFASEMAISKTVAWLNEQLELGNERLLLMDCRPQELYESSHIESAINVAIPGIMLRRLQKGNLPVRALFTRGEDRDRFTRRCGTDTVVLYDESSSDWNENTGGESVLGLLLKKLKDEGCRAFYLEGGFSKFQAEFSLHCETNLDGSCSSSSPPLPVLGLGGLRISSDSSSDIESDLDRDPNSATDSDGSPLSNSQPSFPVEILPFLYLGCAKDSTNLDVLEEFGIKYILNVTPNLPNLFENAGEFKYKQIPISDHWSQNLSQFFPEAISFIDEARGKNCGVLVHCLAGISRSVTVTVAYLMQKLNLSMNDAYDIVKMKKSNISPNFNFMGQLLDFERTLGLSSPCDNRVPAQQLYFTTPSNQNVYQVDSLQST
Chain of Voltage-gated potassium channel subunit beta-2 (Rattus norvegicus) (P62483 whole entry, looked up): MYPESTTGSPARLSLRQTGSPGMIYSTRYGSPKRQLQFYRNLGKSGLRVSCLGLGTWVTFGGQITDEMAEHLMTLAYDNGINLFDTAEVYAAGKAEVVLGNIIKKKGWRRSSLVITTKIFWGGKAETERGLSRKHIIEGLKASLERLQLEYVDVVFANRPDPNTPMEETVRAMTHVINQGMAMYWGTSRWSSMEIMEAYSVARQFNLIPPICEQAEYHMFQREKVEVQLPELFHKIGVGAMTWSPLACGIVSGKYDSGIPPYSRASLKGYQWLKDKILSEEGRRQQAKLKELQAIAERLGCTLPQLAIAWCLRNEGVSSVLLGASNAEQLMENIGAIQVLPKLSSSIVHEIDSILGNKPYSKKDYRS
Chain of Alpha-2C adrenergic receptor (Homo sapiens) (P18825 whole entry, looked up): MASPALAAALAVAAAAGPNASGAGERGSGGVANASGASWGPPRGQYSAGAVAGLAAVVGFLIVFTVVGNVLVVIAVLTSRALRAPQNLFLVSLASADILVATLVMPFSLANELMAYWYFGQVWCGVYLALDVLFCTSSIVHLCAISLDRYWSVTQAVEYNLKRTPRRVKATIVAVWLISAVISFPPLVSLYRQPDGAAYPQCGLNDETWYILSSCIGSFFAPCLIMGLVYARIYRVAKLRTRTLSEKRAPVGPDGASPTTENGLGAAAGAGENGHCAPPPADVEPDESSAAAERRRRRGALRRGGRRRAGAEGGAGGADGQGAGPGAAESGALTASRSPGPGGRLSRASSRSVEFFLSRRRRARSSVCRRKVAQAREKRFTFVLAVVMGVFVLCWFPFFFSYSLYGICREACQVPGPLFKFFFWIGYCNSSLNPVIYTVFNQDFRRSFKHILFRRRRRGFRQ

With `CCCCOc1ccc(CSC(CC(=O)O)C(=O)O)cc1` (centres undefined), in [1], the cell count stood at 336. The inhibition was -16.7% (inactive) in experiment [1], -75.1% (inactive) in experiment [2], 3.5% (inactive) in experiment [4] and 1.39% (inactive) in experiment [9]. In [2], this molecule showed a nuclei count of 114%. The z-score in experiment [3] (setting [10]) was -0.61; in experiment [3] (setting [11]), -0.895; in experiment [3] (setting [12]), 0.193. The fluorescence slope in experiment [5] was -0.433 (inactive). The NADPH fluorescence slope in [6] is -0.000104 (inactive). For the same molecule, in experiment [7], the slope was 0.00541 (inactive). In experiment [8], the outcome was inactive.
`Oc1ccccc1CNn1cnnc1`: the cell count in experiment [1] was found to be 563. Moreover, the inhibition in [1] is -0.7% (inactive); in experiment [2], -6.7% (inactive); in experiment [4] it was -3.5% (inactive); in experiment [9] it was 18.3% (inactive). Moreover, the nuclei count in [2] came out at 168%. Further, the z-score in experiment [3] (setting [10]) is -0.0903; in experiment [3] (setting [11]), -0.194; in experiment [3] (setting [12]), 0.333. Besides, the fluorescence slope in experiment [5] is -0.324 (inactive). In addition, in experiment [6], the NADPH fluorescence slope was 1.4e-05 (inactive). In addition, in [7], the slope was 0.00654 (inactive). Besides, the molecule was called inactive in experiment [8].
Consider `Fc1ccc2[nH]c3c(N4CCN(Cc5ccc6c(c5)OCO6)CC4)ncnc3c2c1`, for which, in experiment [1], the cell count turned out to be 523. Also, the inhibition in [1] was -4.5% (inactive); in experiment [2], -93.3% (inactive); in [4], -1.12% (inactive); in experiment [9] it was 58.4% (active). In [2], this molecule returned a nuclei count of 169%. In addition, the z-score in experiment [3] (setting [10]) was 0.499; in experiment [3] (setting [11]) it was 0.133; in [3] (setting [12]), -0.391. The fluorescence slope in [5] was -0.311 (inactive). In addition, the NADPH fluorescence slope in [6] was 3.2e-05 (inactive). In addition, the slope in experiment [7] was 0.00448 (inactive). In addition, the outcome in experiment [8] was “inactive; toxic”.
Take `Cn1c(=O)n(C)c2cc(C(=O)c3ccccc3)ccc21`: the cell count in [1] was determined as 534. Further, the inhibition in experiment [1] was -14.4% (inactive); in experiment [2] it was 24.3% (inactive); in experiment [4] it was 20.2% (inactive); in experiment [9] it was -6.61% (inactive). In experiment [2], this molecule showed a nuclei count of 180%. For the same molecule, the z-score in [3] (setting [10]) is 2.47; in experiment [3] (setting [11]), -0.33; in [3] (setting [12]), -1.62. Also, the fluorescence slope in experiment [5] was -0.53 (inactive). In experiment [6], the NADPH fluorescence slope was -6.3e-05 (inactive). Moreover, the slope in [7] was 0.00503 (inactive). For the same molecule, the call in [8] was inactive.
On to `COC(=O)c1sccc1NC(=O)c1c(C)cc(=O)oc1C`, for which the cell count in experiment [1] is 553. In addition, the inhibition is 2.4% (inactive) in experiment [1], -142% (inactive) in [2], -8.76% (inactive) in experiment [4] and -11.2% (inactive) in experiment [9]. The molecule further showed a nuclei count in experiment [2] of 138%. Besides, the z-score in [3] (setting [10]) was 0.942; in experiment [3] (setting [11]), 0.338; in experiment [3] (setting [12]), -0.793. Besides, the fluorescence slope in [5] is -0.515 (inactive). For the same molecule, in experiment [6], the NADPH fluorescence slope was -3.4e-05 (inactive). In addition, the slope in [7] is 0.00537 (inactive). Moreover, in experiment [8], the outcome was inactive.
For the molecule `CC(Sc1nc(N2CCCCC2)c2c(c1C#N)CCCC2)C(=O)O` (centres undefined), the cell count in [1] amounted to 624. Further, the inhibition in experiment [1] is 4.5% (inactive); in experiment [2] it was -96.1% (inactive); in [4], 9.82% (inactive); in experiment [9], -8.39% (inactive). The nuclei count in experiment [2] is 161%. In addition, the z-score in experiment [3] (setting [10]) is -0.692; in experiment [3] (setting [11]), 0.635; in experiment [3] (setting [12]) it was -1.09. Moreover, the fluorescence slope in [5] is -0.301 (inactive). Also, the NADPH fluorescence slope in experiment [6] is 1.2e-06 (inactive). Moreover, in [7], the slope was 0.00467 (inactive). Further, the call in [8] was inactive.
With `Oc1c(C=NCc2ccncc2)sc2ccccc12`, the cell count in experiment [1] worked out at 666. Further, the inhibition was -11.1% (inactive) in [1], -63.6% (inactive) in experiment [2], -4.27% (inactive) in [4] and -6.05% (inactive) in experiment [9]. The nuclei count in experiment [2] is 177%. For the same molecule, the z-score is -0.185 in [3] (setting [10]), 0.688 in experiment [3] (setting [11]) and 2.15 in experiment [3] (setting [12]). Also, the fluorescence slope in experiment [5] was -0.425 (inactive). Further, the NADPH fluorescence slope in [6] was -6.8e-05 (inactive). Further, the slope in experiment [7] was 0.00509 (inactive). Besides, in experiment [8], the molecule was called inactive.
In the case of `c1ccc(N2CCN(c3nc(NCc4ccco4)c4ccccc4n3)CC2)cc1`, the cell count in [1] stood at 579. The inhibition in [1] was 0.1% (inactive); in experiment [2] it was -25.4% (inactive); in experiment [4], -4.7% (inactive); in experiment [9], 35.9% (inactive). In addition, in [2], the nuclei count was 219%. The figures for the z-score in experiment [3] (setting [10]), in experiment [3] (setting [11]) and in [3] (setting [12]) were 0.527, -0.848 and 2.43, respectively. Besides, the fluorescence slope in [5] is -0.35 (inactive). Besides, the NADPH fluorescence slope in [6] is -2.5e-05 (inactive). Further, the slope in [7] is 0.00337 (inactive). Also, the outcome in experiment [8] was inactive.
Turning to `C=C(c1ccc(OCCO)cc1)c1ccc(OCCO)cc1`, the cell count in [1] amounted to 323. The inhibition in experiment [1] is -11% (inactive); in [2], -16.1% (inactive); in [4] it was 1.6e-07% (inactive); in experiment [9], 13.7% (inactive). For the same molecule, the nuclei count in experiment [2] came out at 129%. The z-score in experiment [3] (setting [10]) is 0.426; in experiment [3] (setting [11]), 0.397; in [3] (setting [12]), -0.652. Further, the fluorescence slope in experiment [5] is -0.405 (inactive). Moreover, the NADPH fluorescence slope in [6] is -0.000129 (inactive). In addition, the slope in experiment [7] is 0.00576 (inactive). For the same molecule, the call in experiment [8] was inactive.
On to `CCOC(=O)CSC1=C(C#N)C(c2ccc(OC)cc2)C2=C(CC(C)(C)CC2=O)N1` (centres undefined), for which the cell count in experiment [1] is 362. For the same molecule, the inhibition in [1] is -10.7% (inactive); in experiment [2], -126% (inactive); in experiment [4] it was -8.59% (inactive); in experiment [9], 25.7% (inactive). Moreover, the nuclei count in [2] is 174%. Besides, the z-score is 0.65 in [3] (setting [10]), -1.25 in [3] (setting [11]) and -0.233 in [3] (setting [12]). In addition, the fluorescence slope in [5] was -0.411 (inactive). In experiment [6], the NADPH fluorescence slope is -0.000354 (inactive). Also, the slope in [7] was 0.00489 (inactive). For the same molecule, in [8], the result was inactive.
As to `c1ccc(OCc2nn3c(-c4ccco4)nnc3s2)cc1`, the cell count in [1] is 654. Further, the inhibition in [1] was 3.2% (inactive); in experiment [2], -139% (inactive); in experiment [4], 11.9% (inactive); in [9], 7.84% (inactive). In addition, the nuclei count in experiment [2] stood at 156%. Also, the z-score was 2.72 in [3] (setting [10]), -1.05 in experiment [3] (setting [11]) and -0.302 in experiment [3] (setting [12]). In addition, the fluorescence slope in experiment [5] is -0.417 (inactive). In addition, the NADPH fluorescence slope in [6] was -0.000108 (inactive). Further, in experiment [7], the slope was 0.00597 (inactive). Besides, in experiment [8], the molecule was called inactive.
For `Cc1ccc(/C=c2\sc3n(c2=O)CN(c2ccc(Br)cc2)CN=3)o1`, the cell count in [1] was determined as 367. For the same molecule, the inhibition in [1] is -0.5% (inactive); in experiment [2] it was -127% (inactive); in experiment [4], 22.7% (inactive); in experiment [9] it was -6.84% (inactive). For the same molecule, the nuclei count in experiment [2] came out at 137%. The z-score was 1.52 in [3] (setting [10]), -1.23 in experiment [3] (setting [11]) and -1.08 in experiment [3] (setting [12]). The fluorescence slope in [5] is -0.389 (inactive). Also, in [6], the NADPH fluorescence slope is -1.9e-05 (inactive). Also, the slope in experiment [7] is 0.00432 (inactive). In addition, the outcome in experiment [8] was inactive.
Take `COc1cc(-n2c3nc4ccccc4nc3c3c(=O)n(Cc4ccco4)cnc32)cc(OC)c1OC`: in [1], the cell count worked out at 308. Further, the inhibition was -15.2% (inactive) in experiment [1], -111% (inactive) in experiment [2], -3.5% (inactive) in experiment [4] and 3.2% (inactive) in experiment [9]. In experiment [2], this molecule displayed a nuclei count of 168%. Besides, the z-score in experiment [3] (setting [10]) is -1.73; in experiment [3] (setting [11]), 0.447; in [3] (setting [12]), 0.876. Further, the fluorescence slope in [5] was -0.417 (inactive). Moreover, the NADPH fluorescence slope in experiment [6] is -0.000139 (inactive). Further, the slope in experiment [7] is 0.00442 (inactive). Further, the call in experiment [8] was inactive.

By inhibition is commonly meant the drop in the measured response relative to a control, in per cent.
